ChEMBL document CHEMBL1649442, “Genetic determinants of resistance to fusidic acid among clinical bacteremia isolates of Staphylococcus aureus” (2009)

How the values were obtained:
Assay type in all cases: functional
Staphylococcus aureus [1] = test: Antimicrobial activity against cadX coding sequence deficient Staphylococcus aureus isolate 28400 expressing FusC C90T mutant and harboring pMW2 by Etest
Staphylococcus aureus [2] = test: Antimicrobial activity against cadXD coding sequence deficient Staphylococcus aureus isolate 27980 expressing FusB by Etest
Outline: (§1)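 Fusidic acid-resistant S. aureus bacteremia clinical isolates, originally from Statens Serum Institut. MIC read by Etest on Mueller-Hinton agar, following the manufacturer's instructions. Liquid cultures grown in LB at 37°C with shaking at 200 rpm. fusB and cadXD presence checked by PCR and sequencing.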

Staphylococcus aureus [3] = test: Antimicrobial activity against Staphylococcus aureus RN4220 transformed with Staphylococcus aureus isolate 27971 carrying pUB101 expressing cadX coding sequence by Etest
Outline: (§2)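 Plasmid DNA was extracted from each clinical bacteremia isolate after overnight growth in LB with 0.5% glycine, using lysostaphin/lysozyme/proteinase K lysis and alkaline lysis. It was electroporated into restriction-negative S. aureus RN4220 (2.3 kV, 25 μF, 100 Ω) and transformants were selected on NYE agar with ampicillin 1 μg/ml at 37°C. Fusidic acid MIC was read by Etest on Mueller-Hinton agar following the manufacturer's instructions.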

Staphylococcus aureus [4] = test: Antimicrobial activity against Staphylococcus aureus isolate 28332 expressing FusB and harboring pUB101 carrying cadX coding sequence by Etest
Staphylococcus aureus [5] = test: Antimicrobial activity against Staphylococcus aureus isolate 27856 expressing FusB and harboring pUB101 carrying cadX coding sequence by Etest
Staphylococcus aureus [6] = test: Antimicrobial activity against Staphylococcus aureus isolate 28084 expressing FusC and harboring pMW2 carrying cadX coding sequence by Etest
Staphylococcus aureus [7] = test: Antimicrobial activity against cadX coding sequence deficient Staphylococcus aureus isolate 28150 expressing FusC and harboring pMW2 by Etest
Staphylococcus aureus [8] = test: Antimicrobial activity against cadX coding sequence deficient Staphylococcus aureus isolate 28410 expressing FusC C90T mutant and harboring pMW2 by Etest
Staphylococcus aureus [9] = test: Antimicrobial activity against Staphylococcus aureus isolate 27657 expressing FusC by Etest
Staphylococcus aureus [10] = test: Antimicrobial activity against Staphylococcus aureus isolate 27980 expressing FusB and harboring pUB101 carrying cadX coding sequence by Etest
Staphylococcus aureus [11] = test: Antimicrobial activity against Staphylococcus aureus isolate 28416 expressing FusC by Etest
Staphylococcus aureus [12] = test: Antimicrobial activity against Staphylococcus aureus RN4220 transformed with Staphylococcus aureus isolate 27624 carrying pUB101 expressing cadX coding sequence by Etest; outline: as §2
Staphylococcus aureus [13] = test: Antimicrobial activity against cadXD coding sequence deficient Staphylococcus aureus isolate 28332 expressing FusB by Etest; outline: as §1
Staphylococcus aureus [14] = test: Antimicrobial activity against Staphylococcus aureus isolate 27731 expressing FusA Ala71Val, Asp189Gly, Pro406Leu mutant and harboring pMW2 carrying cadX coding sequence by Etest
Staphylococcus aureus [15] = test: Antimicrobial activity against Staphylococcus aureus RN4220 transformed with Staphylococcus aureus isolate 27980 carrying pUB101 expressing cadX coding sequence by Etest; outline: as §2
Staphylococcus aureus [16] = test: Antimicrobial activity against cadX coding sequence deficient Staphylococcus aureus isolate 27962 expressing FusA Met453Ile mutant and harboring pMW2 by Etest
Staphylococcus aureus [17] = test: Antimicrobial activity against cadX coding sequence deficient Staphylococcus aureus isolate 28335 expressing FusC C90T mutant and harboring pMW2 by Etest
Staphylococcus aureus [18] = test: Antimicrobial activity against cadXD coding sequence deficient Staphylococcus aureus isolate 27624 expressing FusB by Etest; outline: as §1
Staphylococcus aureus [19] = test: Antimicrobial activity against cadXD coding sequence deficient Staphylococcus aureus isolate 28444 expressing FusB by Etest; outline: as §1
Staphylococcus aureus [20] = test: Antimicrobial activity against cadX coding sequence deficient Staphylococcus aureus isolate 28414 expressing FusC C90T mutant and harboring pMW2 by Etest
Staphylococcus aureus [21] = test: Antimicrobial activity against Staphylococcus aureus RN4220 transformed with Staphylococcus aureus isolate 27856 carrying pUB101 expressing cadX coding sequence by Etest; outline: as §2
Staphylococcus aureus [22] = test: Antimicrobial activity against Staphylococcus aureus isolate 27844 expressing FusA Ala376Val, Leu461Phe, Asp463Gly, Ala655Pro mutant and harboring pMW2 carrying cadX coding sequence by Etest
Staphylococcus aureus [23] = test: Antimicrobial activity against Staphylococcus aureus RN4220 transformed with Staphylococcus aureus isolate 28444 carrying pUB101 expressing cadX coding sequence by Etest; outline: as §2
Staphylococcus aureus [24] = test: Antimicrobial activity against cadX coding sequence deficient Staphylococcus aureus isolate 27768 expressing FusA Leu461Ser mutant and harboring pMW2 by Etest
Staphylococcus aureus [25] = test: Antimicrobial activity against Staphylococcus aureus isolate 28130 expressing FusA Leu461Ser mutant pMW2 carrying cadX coding sequence by Etest
Staphylococcus aureus [26] = test: Antimicrobial activity against Staphylococcus aureus RN4220 transformed with Staphylococcus aureus isolate 28332 carrying pUB101 cadX coding sequence by Etest; outline: as §2
Staphylococcus aureus [27] = test: Antimicrobial activity against Staphylococcus aureus isolate 28362 expressing FusA Val90Ile mutant by Etest
Staphylococcus aureus [28] = test: Antimicrobial activity against Staphylococcus aureus isolate 27971 expressing FusB and harboring pUB101 carrying cadX coding sequence by Etest
Staphylococcus aureus [29] = test: Antimicrobial activity against cadXD coding sequence deficient Staphylococcus aureus isolate 27971 expressing FusB by Etest; outline: as §1
Staphylococcus aureus [30] = test: Antimicrobial activity against Staphylococcus aureus isolate 27624 expressing FusB and harboring pUB101 carrying cadX coding sequence by Etest
Staphylococcus aureus [31] = test: Antimicrobial activity against cadXD coding sequence deficient Staphylococcus aureus isolate 27856 expressing FusB by Etest; outline: as §1
Staphylococcus aureus [32] = test: Antimicrobial activity against Staphylococcus aureus isolate 28444 expressing FusB and harboring pUB101 carrying cadX coding sequence by Etest

Measured: MIC

CC(=O)O[C@H]1C[C@@]2(C)[C@@H](C[C@@H](O)[C@H]3[C@@]4(C)CC[C@@H](O)[C@@H](C)[C@@H]4CC[C@@]32C)/C1=C(\CCC=C(C)C)C(=O)O [FUSIDIC ACID]
256 mg/L: Staphylococcus aureus [22]
0.064 mg/L: Staphylococcus aureus [19]
4 mg/L: Staphylococcus aureus [16]
8 mg/L: Staphylococcus aureus [3] | Staphylococcus aureus [5] | Staphylococcus aureus [7] | Staphylococcus aureus [9] | Staphylococcus aureus [11] | Staphylococcus aureus [12] | Staphylococcus aureus [14] | Staphylococcus aureus [15] | Staphylococcus aureus [17] | Staphylococcus aureus [21] | Staphylococcus aureus [23] | Staphylococcus aureus [24] | Staphylococcus aureus [26] | Staphylococcus aureus [27] | Staphylococcus aureus [28]
0.094 mg/L: Staphylococcus aureus [2] | Staphylococcus aureus [18] | Staphylococcus aureus [29] | Staphylococcus aureus [31]
0.125 mg/L: Staphylococcus aureus [13]
12 mg/L: Staphylococcus aureus [4] | Staphylococcus aureus [6] | Staphylococcus aureus [10] | Staphylococcus aureus [32]
6 mg/L: Staphylococcus aureus [1] | Staphylococcus aureus [8] | Staphylococcus aureus [20] | Staphylococcus aureus [25] | Staphylococcus aureus [30]
